Measured values: ChEMBL document CHEMBL1133562, “Pyrazole ligands: structure-affinity/activity relationships and estrogen receptor-alpha-selective agonists” (J Med Chem, 2000)

How the values were obtained:
[1] = target: T1, Estrogen receptor (Homo sapiens) (UniProt P03372); assay: Relative binding affinity was determined for Estrogen receptor 1 using 10 nM [3H]-E2 as tracer (estradiol 100%)
T1 sequence (whole entry): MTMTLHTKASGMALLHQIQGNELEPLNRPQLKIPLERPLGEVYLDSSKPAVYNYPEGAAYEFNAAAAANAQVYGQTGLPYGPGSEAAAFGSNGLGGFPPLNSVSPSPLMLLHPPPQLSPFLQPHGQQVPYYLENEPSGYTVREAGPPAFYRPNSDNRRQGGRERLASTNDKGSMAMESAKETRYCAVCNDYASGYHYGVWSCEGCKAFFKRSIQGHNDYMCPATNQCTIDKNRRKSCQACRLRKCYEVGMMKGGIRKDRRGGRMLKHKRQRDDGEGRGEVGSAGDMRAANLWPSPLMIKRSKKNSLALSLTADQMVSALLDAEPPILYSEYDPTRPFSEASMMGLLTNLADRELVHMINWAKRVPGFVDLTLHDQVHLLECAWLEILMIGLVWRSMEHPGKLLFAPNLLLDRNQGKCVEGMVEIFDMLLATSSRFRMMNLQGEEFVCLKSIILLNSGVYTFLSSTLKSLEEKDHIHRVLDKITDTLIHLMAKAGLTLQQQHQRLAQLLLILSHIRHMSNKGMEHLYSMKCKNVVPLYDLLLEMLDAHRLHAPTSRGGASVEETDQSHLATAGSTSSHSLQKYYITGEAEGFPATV
Method in brief: (§1)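 Competitive radiometric binding with purified full-length human ERα or ERβ, 10 nM [3H]estradiol tracer. Receptor–tracer complex adsorbed on hydroxylapatite. Incubation at 0 °C for 18-24 h. RBA expressed relative to estradiol = 100%. Mean of at least 2, typically 3 or more, independent determinations (±SD); coefficient of variation 0.3.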

[2] = target: Estrogen receptor (Homo sapiens) (UniProt Q92731+P03372); assay: RBA ratio between ERalpha and ERbeta; assay type: protein assay
[3] = target: Estrogen receptor beta (Homo sapiens) (UniProt Q92731); assay: Relative binding affinity was determined for Estrogen receptor 2 using 10 nM [3H]E2 as tracer (estradiol 100%); method in brief: as §1
Sequence of Estrogen receptor beta (Homo sapiens) (Q92731 whole entry): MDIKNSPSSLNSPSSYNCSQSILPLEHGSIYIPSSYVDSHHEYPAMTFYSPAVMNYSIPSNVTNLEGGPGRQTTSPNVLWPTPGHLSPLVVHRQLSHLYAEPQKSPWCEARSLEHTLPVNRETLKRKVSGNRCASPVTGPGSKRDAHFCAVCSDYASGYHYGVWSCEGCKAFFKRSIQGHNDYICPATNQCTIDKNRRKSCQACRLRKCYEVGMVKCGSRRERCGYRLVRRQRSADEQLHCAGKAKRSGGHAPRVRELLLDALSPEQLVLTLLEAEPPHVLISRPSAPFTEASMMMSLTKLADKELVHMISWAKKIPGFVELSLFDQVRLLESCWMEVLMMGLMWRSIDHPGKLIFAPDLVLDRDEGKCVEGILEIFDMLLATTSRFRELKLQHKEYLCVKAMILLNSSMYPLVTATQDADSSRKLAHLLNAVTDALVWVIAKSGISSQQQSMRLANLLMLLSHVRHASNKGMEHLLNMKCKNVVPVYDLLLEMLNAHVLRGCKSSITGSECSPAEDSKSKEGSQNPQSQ

Sequence of Estrogen receptor (Homo sapiens) (UniProt Q92731+P03372) (Q92731 whole entry, looked up, one chain of several): as the sequence (Q92731 whole entry) above

Row | RBA [1] | Ratio [2] | RBA [3] | SMILES
1 | 75 | 84 | 0.89 | CC(C)Cc1c(-c2ccc(O)cc2)nn(-c2ccc(O)cc2)c1-c1ccc(O)cc1
2 | 16.8 | 32 | 0.52 | CCCc1c(-c2ccc(O)cc2)nn(-c2ccccc2)c1-c1ccc(O)cc1
3 | 14 | 77 | 0.18 | CCCCc1c(-c2ccc(O)cc2)nn(-c2ccc(O)cc2)c1-c1ccc(O)cc1
4 | 49 |  |  | CCCc1c(-c2ccc(O)cc2)nn(-c2ccc(O)cc2)c1-c1ccc(O)cc1
5 | 36 | 240 | 0.15 | CCc1c(-c2ccc(O)cc2)nn(-c2ccc(O)cc2)c1-c1ccc(O)cc1

Second part, the molecule before the results:

Row | SMILES | RBA [1] | Ratio [2] | RBA [3]
6 | CCc1c(-c2ccccc2)nn(-c2ccc(O)cc2)c1-c1ccc(O)cc1 | 7 | 9 | 0.8
7 | CC(C)c1c(-c2ccc(O)cc2)nn(-c2ccccc2)c1-c1ccc(O)cc1 | 5.6 | 6.5 | 0.86
8 | CCc1c(-c2ccccc2)nn(-c2ccc(O)cc2)c1-c1ccccc1 | 3.1 | 2.1 | 1.5
9 | CCc1c(-c2ccc(O)cc2)nn(-c2ccccc2)c1-c1ccc(O)cc1 | 31 | 28 | 1.1
10 | Cc1c(-c2ccc(O)cc2)nn(-c2ccccc2)c1-c1ccc(O)cc1 | 0.76 | 2.7 | 0.28
11 | CCc1c(-c2ccc(O)cc2)nn(-c2ccc(O)cc2)c1-c1ccccc1 | 8.9 | 28 | 0.32
12 | CCc1c(-c2ccc(O)cc2)nn(-c2ccccc2)c1-c1ccccc1 | 2.6 | 4.3 | 0.61
13 | CC(C)Cc1c(-c2ccc(O)cc2)nn(-c2ccccc2)c1-c1ccc(O)cc1 | 56 | 40 | 1.4
14 | CCCCc1c(-c2ccc(O)cc2)nn(-c2ccccc2)c1-c1ccc(O)cc1 | 8.7 | 19 | 0.47
15 | CCc1c(-c2ccccc2)nn(-c2ccccc2)c1-c1ccc(O)cc1 | 0.04 | 0.67 | 0.06
